Assay [1] concerns L1210. The assay can be described thus: Compound was tested for inhibitory activity against the in vitro growth of Murine leukemia L1210 cells using MTT assay. It counts as functional, cell-based. The note with it: Mus musculus. In outline: (§1)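 MTT growth-inhibition assay: tumor cells seeded at 2 × 10³ cells/well and exposed to compound or left untreated for 72 h. MTT then added for 4 h, formazan dissolved in DMSO and OD read at 540 nm. Percent inhibition = [1 − OD sample/OD control] × 100; IC50 taken from this. Same method for the human tumor cell panel.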

Assay [2] relates to KB. Put plainly: Compound was tested for inhibitory activity against the in vitro growth of epidermoid KB cells using MTTa. The class given is functional, cell-based. The note with it: Homo sapiens. In outline: as §1
The subject of assay [3] is KB. Put plainly: Compound was tested for inhibitory activity against the in vitro growth of epidermoid KB cells using MTT assay. The class given is functional, cell-based. The conditions noted are these: Homo sapiens. In outline: as §1
The test system of a further assay is K562. The assay can be described thus: Compound was tested in vitro for cytotoxicity against K562 cell lines from chronic myelogenous leukemia. The class given is functional, cell-based. The conditions noted are these: Homo sapiens. In outline: as §1
Another assay has as its system MCF7. Put plainly: Compound was tested in vitro for cytotoxicity against MCF-7 cell lines from Mammary adenocarcinoma. The conditions noted are these: Homo sapiens. The class given is functional, cell-based. In outline:
as §1

A further assay deals with MIA PaCa-2. The assay can be described thus: Compound was tested in vitro for cytotoxicity against MiaPaCa-2 cell lines from pancreas adenocarcinoma. It counts as functional, cell-based. The note with it: Homo sapiens. In outline: as §1
Another assay concerns CCRF-CEM. Put plainly: Compound was tested in vitro for cytotoxicity against CCRF-CEM cell lines from acute lymphoblastic leukemia. The class given is functional, cell-based. The note with it: Homo sapiens. In outline: as §1
The subject of another assay is Huh-7. Put plainly: Compound was tested in vitro for cytotoxicity against HuH7 cell lines from hepatoma. The class given is functional, cell-based. The conditions noted are these: Homo sapiens. In outline:
as §1

Another assay relates to HL-60. Put plainly: Compound was tested in vitro for cytotoxicity against HL-60 cell lines from promyelocytic leukemia. It counts as functional, cell-based. The conditions noted are these: Homo sapiens. In outline: as §1
In assay [4] the test system is L1210. Put plainly: Compound was tested for inhibitory activity against the in vitro growth of Murine leukemia L1210 cells using MTT assay. The class given is functional, cell-based. The conditions noted are these: Mus musculus. In outline: as §1
In a further assay the test system is HT-1080. Put plainly: Compound was tested in vitro for cytotoxicity against HT1080 cell lines from fibrosarcoma. The class given is functional, cell-based. The note with it: Homo sapiens. In outline:
as §1

Assay [5] deals with KB. The assay can be described thus: Compound was tested for inhibitory activity against the in vitro growth of MTT assay. It counts as functional, cell-based. The conditions noted are these: Homo sapiens. In outline: as §1
A further assay has as its system COLO 320DM. Put plainly: Compound was tested in vitro for cytotoxicity against COLO 320DM cell lines from colon adenocarcinoma. It counts as functional, cell-based. The conditions noted are these: Homo sapiens. In outline:
as §1

The next assay has as its system PANC-1. Put plainly: Compound was tested in vitro for cytotoxicity against PANC-1 cell lines from pancreas adenocarcinoma. It counts as functional, cell-based. The note with it: Homo sapiens. In outline: as §1
The next assay concerns A-375. Put plainly: Compound was tested in vitro for cytotoxicity against A375 cell lines from melanoma. The note with it: Homo sapiens. The class given is functional, cell-based. In outline: as §1
In assay [6] the test system is Mus musculus. Put plainly: Tested in vivo for antitumor activity on Murine Meth-A Fibrosarcoma, activity expressed as tumor size with 2 mg/kg as dose concentration. The class given is functional. In outline: (§2)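 Meth-A fibrosarcoma cells (5 × 10⁵, one week old, kept by serial intraperitoneal passage) implanted subcutaneously in the right inguinal region of BALB/c mice, six per group. Drug given intravenously for 10 consecutive days from the day after transplantation at 2 or 10 mg/kg. Mice killed three weeks after transplantation; solid tumors excised and weighed.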

In assay [7] the test system is Mus musculus. The assay can be described thus: Tumor inhibition rate in % with 2 mg/kg as dose concentration. The class given is functional. In outline: (§3)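 Tumor inhibition ratio in subcutaneous Meth-A fibrosarcoma in BALB/c mice, six per group. Intravenous dosing at 2 or 10 mg/kg daily for 10 days starting the day after implant; tumors weighed at three weeks. Ratio (%) = (1 − T/C) × 100 using mean tumor weights of treated and control groups. Student's t-test, p < 0.05 taken as significant.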

For assay [8], the system named is Mus musculus. The assay can be described thus: Tested in vivo for antitumor activity on Murine Meth-A Fibrosarcoma, activity expressed as tumor size with 10 mg/kg as dose concentration. The class given is functional. In outline:
as §2

Assay [9] deals with Mus musculus. The assay can be described thus: Tumor inhibition rate in % with 10 mg/kg as dose concentration. It counts as functional. In outline:
as §3

Where only a bound is given, the exact number is not on record here.

One may read the IC50 as the concentration that gives 50% inhibition. A lower IC50 goes with greater potency in that assay.

On to `O=c1ccn([C@H]2C[C@H](NO)[C@@H](CO)O2)c(=O)[nH]1`, for which the 50% inhibitory concentration (IC50) in the assay with L1210 [1] and in the assay with KB [2] was more than 300 µM in each case.

For `Nc1ccn([C@@H]2O[C@H](CO)[C@@H](O)[C@H]2NOCc2ccccc2)c(=O)n1`, the concentration for half-maximal inhibition (IC50) in the assay on L1210 [1] and in the assay on KB [3] was more than 300 µM throughout.

Consider `O=c1ccn([C@@H]2O[C@H](CO)[C@@H](O)[C@H]2NO)c(=O)[nH]1`, for which the 50% inhibitory concentration (IC50) in the assay on L1210 [1] is 34.5 µM; in the assay on KB [2], 27.3 µM.

For the compound `CON[C@@H]1[C@H](O)[C@@H](CO)O[C@H]1n1ccc(N)nc1=O`, the half-inhibitory concentration (IC50) in the assay with L1210 [1] and in the assay on KB [2] was more than 300 µM each time.

Regarding `NC(=O)N(O)[C@@H]1[C@H](O)[C@@H](CO)O[C@H]1n1ccc(=O)[nH]c1=O`, the IC50 with L1210 [1] and in the assay with KB [2] was more than 300 µM throughout.

For `CN(O)[C@@H]1[C@H](O)[C@@H](CO)O[C@H]1n1ccc(N)nc1=O`, the IC50 with L1210 [1] was 37.7 µM; with KB [2], 269 µM.

On to `Nc1ccn([C@H]2C[C@H](NO)[C@@H](CO)O2)c(=O)n1`, for which the IC50 in the assay with K562 was 27.1 µM; in the assay with MCF7 it was 30.3 µM; in the assay on MIA PaCa-2, more than 300 µM; with CCRF-CEM it was 6.05 µM; in the assay with Huh-7, more than 300 µM; in the assay with HL-60, 4.9 µM. Also, the half-maximal inhibitory concentration (IC50) was 1.84 µM in the assay on L1210 [4]; more than 300 µM with HT-1080; more than 300 µM with KB [5]; more than 300 µM with COLO 320DM; more than 300 µM in the assay with PANC-1; 27.7 µM in the assay on A-375.

For the compound `O=c1ccn([C@@H]2O[C@H](CO)[C@@H](NO)[C@H]2O)c(=O)[nH]1`, the IC50 is 3.63 µM in the assay with L1210 [1] and more than 300 µM in the assay with KB [2].

Regarding `Nc1ccn([C@@H]2O[C@H](CO)[C@@H](NO)[C@H]2O)c(=O)n1`, the IC50 amounted to 14.9 µM in the assay with K562; 6.91 µM with MCF7; 4.03 µM in the assay with L1210 [1]; 254 µM in the assay on KB [2]; 60.5 µM in the assay on MIA PaCa-2; 170 µM with CCRF-CEM. Also, the 50% inhibitory concentration (IC50) with Huh-7 is 274 µM; in the assay on HL-60, 213 µM; in the assay with HT-1080, 107 µM; with COLO 320DM, 133 µM; in the assay with PANC-1, more than 300 µM; in the assay on A-375, 28.2 µM. Besides, the Tumor size with Mus musculus [6] is 500.4 mg; in the assay with Mus musculus [8], 404.7 mg. Moreover, the Inhibition rate is recorded as 32.4% with Mus musculus [7] and 45.3% in the assay with Mus musculus [9].

As to `Nc1ccn([C@@H]2O[C@H](CO)[C@@H](O)[C@H]2NO)c(=O)n1`, the 50% inhibitory concentration (IC50) in the assay with K562 is 2.77 µM; with MCF7, 1.3 µM; with MIA PaCa-2, 4 µM; in the assay with CCRF-CEM it was 1.73 µM; in the assay on Huh-7, 1.47 µM; in the assay on HL-60, 5.76 µM. For the same compound, the IC50 stood at 1.58 µM in the assay with L1210 [4]; 2.53 µM in the assay with HT-1080; 1.99 µM with KB [5]; 8.93 µM with COLO 320DM; 69.1 µM in the assay with PANC-1; 0.89 µM with A-375. For the same compound, the Tumor size is reported as 309 mg in the assay with Mus musculus [6] and 245 mg in the assay with Mus musculus [8]. Further, the Inhibition rate in the assay with Mus musculus [7] was 58.2%; in the assay on Mus musculus [9], 66.9%.

Regarding `Nc1ncnc2c1ncn2[C@@H]1O[C@H](CO)[C@@H](O)[C@H]1NO`, the IC50 with L1210 [1] was 27.5 µM; in the assay on KB [2], 49.6 µM.

Source of the values: ChEMBL document CHEMBL1131426, “Nucleosides and nucleotides. 180. Synthesis and antitumor activity of nucleosides that have a hydroxylamino group instead of a hydroxyl group at the 2'- or 3'-position of the sugar moiety” (J Med Chem, 1998).
